Data published in ChEMBL document CHEMBL4689842, “EUbOPEN Chemogenomics Library wave 1” (2021).
Values joined by “and” are separate entries in the source; they are usually repeats but may differ in a detail not shown here. Equal values may be shown once.

Tested on: HEK-293T
Experiment: Multiplex assay against HEK293T;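 on Population Tubulin-Different-Phenotype (%): share of the cells with healthy nuclei that show this phenotype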
Assay type: toxicity, cell-based
Settings: human
Method in brief: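 On a CQ1 microscope at 37°C and 5% CO2, live cells were imaged after compound addition. They had been stained at seeding with Hoechst33342, BioTracker Green Microtubule Cytoskeleton Dye, MitoTracker Red and Annexin V Alexa Fluor 680. CellPathfinder machine-learning gating assigned cells to Hoechst high-intensity objects or normal cells, normal cells to healthy, pyknosed or fragmented nuclei, and pyknosed cells to mitotic or apoptotic. Tubulin, mitochondrial-mass and membrane-permeability phenotypes are per cents of healthy-nucleus cells.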

[1] = 12 h, 10 µM, compound concentration 10 uM, replicate 1
[2] = 12 h, 10 µM, compound concentration 10 uM, replicate 2
[3] = 24 h, 10 µM, compound concentration 10 uM, replicate 1
[4] = 24 h, 10 µM, compound concentration 10 uM, replicate 2
[5] = 12 h, 1 µM, compound concentration 1 uM, replicate 1
[6] = 12 h, 1 µM, compound concentration 1 uM, replicate 2
[7] = 24 h, 1 µM, compound concentration 1 uM, replicate 1
[8] = 24 h, 1 µM, compound concentration 1 uM, replicate 2
[9] = 48 h, 1 µM, compound concentration 1 uM, replicate 1
[10] = 48 h, 1 µM, compound concentration 1 uM, replicate 2
[11] = 48 h, 10 µM, compound concentration 10 uM, replicate 1
[12] = 48 h, 10 µM, compound concentration 10 uM, replicate 2

## O=C(NCCN1CCOCC1)c1ccc2c(c1)C(=O)c1ccc(Nc3ccc(F)c(NC(=O)c4ccccc4)c3)cc1CC2 [FS-694]
[1]
  Population Apoptotic (%): 34%
  Population Fragmented Nuclei (%): 35% and 16%
  Population Healthy Nuclei (%): 29% and 54%
  Population Membrane Permeable-Phenotype (%): 32% and 21%
  Population Mitochondria Different-Phenotype (%): 12% and 9%
  Population Mitotic Cells (%): 65%
  Population Normal (%): 41% and 85%
  Population Pyknosed Nuclei (%): 35% and 29%
  Population Tubulin-Different-Phenotype (%): 30% and 33%
  Total Cell Count: 1239 and 557
[2]
  Population Apoptotic (%): 28% and 16%
  Population Fragmented Nuclei (%): 3% and 4%
  Population Healthy Nuclei (%): 69% and 85%
  Population Membrane Permeable-Phenotype (%): 15% and 11%
  Population Mitochondria Different-Phenotype (%): 47% and 23%
  Population Mitotic Cells (%): 71% and 83%
  Population Normal (%): 76% and 96%
  Population Pyknosed Nuclei (%): 26% and 9%
  Population Tubulin-Different-Phenotype (%): 97% and 66%
  Total Cell Count: 1142 and 1356
[3]
  Population Apoptotic (%): 48% and 24%
  Population Membrane Permeable-Phenotype (%): 31% and 22%
  Population Mitochondria Different-Phenotype (%): 14% and 8%
  Population Mitotic Cells (%): 51% and 75%
  Population Normal (%): 43% and 89%
  Population Pyknosed Nuclei (%): 34% and 16%
  Population Tubulin-Different-Phenotype (%): 18% and 51%
  Total Cell Count: 1331 and 564
[4]
  Population Fragmented Nuclei (%): 5%
  Population Healthy Nuclei (%): 85% and 58%
  Population Mitotic Cells (%): 90% and 60%
  Population Normal (%): 95% and 69%
  Population Tubulin-Different-Phenotype (%): 70% and 96%
  Total Cell Count: 1983 and 1283

## CC[C@H](C)C(=O)O[C@H]1C[C@@H](C)C=C2C=C[C@H](C)[C@H](CC[C@@H]3C[C@@H](O)CC(=O)O3)[C@H]21 [LOVASTATIN]
[5]
  Population Apoptotic (%): 48%
  Population Fragmented Nuclei (%): 22%
  Population Healthy Nuclei (%): 16%
  Population Hoechst High Intensity Objects (%): 14%
  Population Mitochondria Different-Phenotype (%): 68%
  Population Mitotic Cells (%): 51%
  Population Normal (%): 85%
  Population Pyknosed Nuclei (%): 60%
  Population Tubulin-Different-Phenotype (%): 28%
  Total Cell Count: 174
[6]
  Population Apoptotic (%): 7%
  Population Fragmented Nuclei (%): 4%
  Population Healthy Nuclei (%): 44%
  Population Hoechst High Intensity Objects (%): 4%
  Population Membrane Permeable-Phenotype (%): 4%
  Population Mitochondria Different-Phenotype (%): 11%
  Population Mitotic Cells (%): 92%
  Population Normal (%): 95%
  Population Pyknosed Nuclei (%): 50%
  Population Tubulin-Different-Phenotype (%): 9%
  Total Cell Count: 227
[1]
  Population Apoptotic (%): 47%
  Population Fragmented Nuclei (%): 8%
  Population Healthy Nuclei (%): 33%
  Population Hoechst High Intensity Objects (%): 14%
  Population Membrane Permeable-Phenotype (%): 1%
  Population Mitochondria Different-Phenotype (%): 89%
  Population Mitotic Cells (%): 52%
  Population Normal (%): 85%
  Population Pyknosed Nuclei (%): 57%
  Population Tubulin-Different-Phenotype (%): 39%
  Total Cell Count: 341
[2]
  Population Apoptotic (%): 10%
  Population Fragmented Nuclei (%): 5%
  Population Healthy Nuclei (%): 45%
  Population Hoechst High Intensity Objects (%): 3%
  Population Membrane Permeable-Phenotype (%): 4%
  Population Mitochondria Different-Phenotype (%): 21%
  Population Mitotic Cells (%): 89%
  Population Normal (%): 96%
  Population Pyknosed Nuclei (%): 49%
  Population Tubulin-Different-Phenotype (%): 16%
  Total Cell Count: 266
[7]
  Population Apoptotic (%): 50%
  Population Fragmented Nuclei (%): 30%
  Population Healthy Nuclei (%): 16%
  Population Hoechst High Intensity Objects (%): 19%
  Population Membrane Permeable-Phenotype (%): 4%
  Population Mitochondria Different-Phenotype (%): 52%
  Population Mitotic Cells (%): 50%
  Population Normal (%): 80%
  Population Pyknosed Nuclei (%): 52%
  Population Tubulin-Different-Phenotype (%): 32%
  Total Cell Count: 192
[8]
  Population Apoptotic (%): 8%
  Population Fragmented Nuclei (%): 3%
  Population Healthy Nuclei (%): 65%
  Population Hoechst High Intensity Objects (%): 3%
  Population Membrane Permeable-Phenotype (%): 6%
  Population Mitochondria Different-Phenotype (%): 13%
  Population Mitotic Cells (%): 91%
  Population Normal (%): 96%
  Population Pyknosed Nuclei (%): 30%
  Population Tubulin-Different-Phenotype (%): 20%
  Total Cell Count: 287
[3]
  Population Apoptotic (%): 38%
  Population Fragmented Nuclei (%): 12%
  Population Healthy Nuclei (%): 37%
  Population Hoechst High Intensity Objects (%): 17%
  Population Membrane Permeable-Phenotype (%): 1%
  Population Mitochondria Different-Phenotype (%): 73%
  Population Mitotic Cells (%): 61%
  Population Normal (%): 82%
  Population Pyknosed Nuclei (%): 50%
  Population Tubulin-Different-Phenotype (%): 37%
  Total Cell Count: 349
[4]
  Population Apoptotic (%): 14%
  Population Fragmented Nuclei (%): 4%
  Population Healthy Nuclei (%): 57%
  Population Hoechst High Intensity Objects (%): 4%
  Population Membrane Permeable-Phenotype (%): 6%
  Population Mitochondria Different-Phenotype (%): 17%
  Population Mitotic Cells (%): 85%
  Population Normal (%): 95%
  Population Pyknosed Nuclei (%): 37%
  Population Tubulin-Different-Phenotype (%): 20%
  Total Cell Count: 320
[9]
  Population Apoptotic (%): 49%
  Population Fragmented Nuclei (%): 29%
  Population Healthy Nuclei (%): 28%
  Population Hoechst High Intensity Objects (%): 15%
  Population Membrane Permeable-Phenotype (%): 2%
  Population Mitochondria Different-Phenotype (%): 42%
  Population Mitotic Cells (%): 50%
  Population Normal (%): 84%
  Population Pyknosed Nuclei (%): 41%
  Population Tubulin-Different-Phenotype (%): 40%
  Total Cell Count: 205
[10]
  Population Apoptotic (%): 3%
  Population Fragmented Nuclei (%): 6%
  Population Healthy Nuclei (%): 81%
  Population Hoechst High Intensity Objects (%): 3%
  Population Membrane Permeable-Phenotype (%): 7%
  Population Mitochondria Different-Phenotype (%): 4%
  Population Mitotic Cells (%): 96%
  Population Normal (%): 96%
  Population Pyknosed Nuclei (%): 11%
  Population Tubulin-Different-Phenotype (%): 20%
  Total Cell Count: 588
[11]
  Population Apoptotic (%): 42%
  Population Fragmented Nuclei (%): 17%
  Population Healthy Nuclei (%): 37%
  Population Hoechst High Intensity Objects (%): 19%
  Population Membrane Permeable-Phenotype (%): 2%
  Population Mitochondria Different-Phenotype (%): 46%
  Population Mitotic Cells (%): 57%
  Population Normal (%): 80%
  Population Pyknosed Nuclei (%): 45%
  Population Tubulin-Different-Phenotype (%): 39%
  Total Cell Count: 384
[12]
  Population Apoptotic (%): 8%
  Population Fragmented Nuclei (%): 5%
  Population Healthy Nuclei (%): 72%
  Population Hoechst High Intensity Objects (%): 4%
  Population Membrane Permeable-Phenotype (%): 6%
  Population Mitochondria Different-Phenotype (%): 5%
  Population Mitotic Cells (%): 91%
  Population Normal (%): 95%
  Population Pyknosed Nuclei (%): 21%
  Population Tubulin-Different-Phenotype (%): 24%
  Total Cell Count: 484
